Test results as given in ChEMBL document CHEMBL1128228, “2,3-Dihydro-1-benzofuran-5-ols as analogues of alpha-tocopherol that inhibit in vitro and ex vivo lipid autoxidation and protect mice against central nervous system trauma” (J Med Chem, 1995).
The source made the active and inactive calls. The rule behind the calls is not given here.

Experiments:
Rattus norvegicus [1] = organism: Rattus norvegicus; assay: In vitro inhibition of lipid autoxidation (TBARS formation) of rat brain homogenate; format: functional
Outline: (§1)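 Rat brain homogenate was incubated at 37 °C for 30 min, and TBARS formation was measured. The value is the concentration giving 50% inhibition, as mean ± SD with the number of experiments given.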

Mus musculus [2] = assay: Ex vivo inhibition of mouse brain lipid autoxidation after 1 hr by 20 umol/kg subcutaneous administration; format: functional; conditions: sc
Outline: (§2)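 Male CD1 mice (30 g, five per group) were given 20 μmol/kg sc or saline and killed 1 h later. Brains were frozen in liquid N2, stored at -80 °C, then homogenized 1/19 w/v in ice-cold water. Homogenate (10 mg tissue) was incubated in 20 mM KH2PO4 pH 7.3 with 0.14 M KCl (final) at 37 °C for 30 min. Unincubated samples gave basal TBARS.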

[3] = Superoxyl radical (O2) scavenging reaction rate constant in competition with nitro-blue tetrazolium of superoxyl radicals formed by xanthine oxidase in the presence of xanthine; format: functional
Mus musculus [4] = assay: […] fter 1 hr by 20 umol/kg subcutaneous administration; format: functional, organism-based
Outline: (§3)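 Mouse brain homogenates taken 1 h after 20 μmol/kg sc were diluted in methanol containing 2% ascorbic acid and centrifuged. Supernatant was run on a C8 column with isocratic 0.1 M phosphate/50–75% methanol. Detection was electrochemical at 0.6 V. Results are nmol/g, mean ± SD, five mice per group.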

[5] = O2 scavenging reaction rate constant for competition with nitro-blue tetrazolium of superoxyl radicals formed by xanthine oxidase in the presence of xanthine;No reaction; format: functional
Rattus norvegicus [6] = organism: Rattus norvegicus; assay: In vitro lipid autoxidation (TBARS formation) in rat brain homogenate; no inhibition; format: functional; outline: as §1
Mus musculus [7] = assay: Mouse brain drug concentration after 1 hr of 20 umol/kg subcutaneous administration; format: functional, organism-based; outline: as §3
Mus musculus [8] = organism: Mus musculus; assay: Percentage number of paraparetic mice 1 hr after concussive head injury; format: functional
Outline: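 Mice were dosed 12 mg/kg sc 30 min before concussive head injury, a blow of measured severity. At 1 h a blinded string test counted mice unable to raise their hind limbs onto a horizontal string as paraparetic. Groups had 20–25 mice and were compared with saline by χ-square.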

Mus musculus [9] = assay: Ex vivo inhibition of mouse brain lipid autoxidation after 1 hr by 20 umol/kg subcutaneous administration; no inhibition; format: functional, organism-based; outline: as §2
Mus musculus [10] = assay: Ex vivo inhibition of mouse brain lipid autoxidation after 1 hr by 1 umol/kg subcutaneous administration; format: functional; conditions: sc

Row | Compound | IC50 (Rattus norvegicus [1]; Rattus norvegicus, Brain) | inhibition in vivo at 20 µmol/kg (Mus musculus [2]) | Rate constant [3] | other results
1 | Cc1c(C)c2c(c(C)c1O)C(C(=O)OCCN1CCN(C)CC1)C(C)(C)O2 (stereo not drawn) | 3900 nM | 10% | – | –
2 | Cc1c(C)c2c(c(C)c1O)C(C[N+](C)(C)C)C(C)(C)O2 (stereo not drawn) | 3600 nM | – | 49000 M⁻¹ s⁻¹ | –
3 | COC(=O)C1c2c(C)c(O)c(C)c(C)c2OC1(C)C (stereo not drawn) | 3200 nM | – | – | –
4 | CC(=O)OCCN1CCN(CC2c3c(C)c(OC(C)=O)c(C)c(C)c3OC2(C)C)CC1 (stereo not drawn) | – | 35% | – | Concentration (Mus musculus [4]): 5.7 nM/g; Rate constant [5]: inactive; IC50 (Rattus norvegicus [6]): Not Active
5 | Cc1c(C)c2c(c(C)c1O)C(CN1CCN(CCO)CC1)C(C)(C)O2 (stereo not drawn) | 500 nM | 57% | 90000 M⁻¹ s⁻¹ | Concentration (Mus musculus [7]): 6.5 nM/g; Paraparetic mice (Mus musculus [8]): 40%
6 | Cc1c(C)c2c(c(C)c1O)C(C(=O)N1CCN(C)CC1)C(C)(C)O2 (stereo not drawn) | 12000 nM | – | 83000 M⁻¹ s⁻¹ | –
7 | Cc1c(C)c2c(c(C)c1O)C(CN1CCN(CCOCCO)CC1)C(C)(C)O2 (stereo not drawn) | 1200 nM | – | 85000 M⁻¹ s⁻¹ | Concentration (Mus musculus [7]): 1.2 nM/g; Paraparetic mice (Mus musculus [8]): 60%; inhibition (Mus musculus [9]): inactive
8 | Cc1c(C)c2c(c(C)c1O)C(CO)C(C)(C)O2 (stereo not drawn) | 2600 nM | – | 140000 M⁻¹ s⁻¹ | –
9 | Cc1c(C)c2c(c(C)c1O)C(CN(C)C)C(C)(C)O2 (stereo not drawn) | 700 nM | – | 150000 M⁻¹ s⁻¹ | inhibition (Mus musculus [9]): inactive
10 | Cc1c(C)c2c(c(C)c1O)C(CN1CCN(Cc3ccccc3)CC1)C(C)(C)O2 (stereo not drawn) | 300 nM | 24% | 20000 M⁻¹ s⁻¹ | Concentration (Mus musculus [7]): 1.6 nM/g
11 | Cc1c(C)c2c(c(C)c1O)CCC(C)(CCN(C)C)O2 (stereo not drawn) | 700 nM | 16% | 27000 M⁻¹ s⁻¹ | –
12 | Cc1c(C)c2c(c(C)c1O)C(C(=O)N1CCN(CCO)CC1)C(C)(C)O2 (stereo not drawn) | 19000 nM | – | 43000 M⁻¹ s⁻¹ | –
13 | CC(=O)Oc1c(C)c(C)c2c(c1C)C(CN1CCN(C)CC1)C(C)(C)O2 (stereo not drawn) | – | 57% | – | Concentration (Mus musculus [4]): 7.2 nM/g; IC50 (Rattus norvegicus [6]): Not Active
14 | Cc1c(C)c2c(c(C)c1O)C(CN1CCCCC1)C(C)(C)O2 (stereo not drawn) | 400 nM | – | 90000 M⁻¹ s⁻¹ | inhibition in vivo at 1 µmol/kg (Mus musculus [10]): 50%
15 | Cc1c(C)c2c(c(C)c1O)C(CNC(C)C)C(C)(C)O2 (stereo not drawn) | 1400 nM | – | 330000 M⁻¹ s⁻¹ | inhibition in vivo at 1 µmol/kg (Mus musculus [10]): 37%
16 | Cc1c(C)c2c(c(C)c1O)C(CN1CCN(C)CC1)C(C)(C)O2 (stereo not drawn) | 450 nM | 63% | – | IC50 (Rattus norvegicus [1]): 400 nM; Concentration (Mus musculus [7]): 7.5 nM/g; Paraparetic mice (Mus musculus [8]): 30%
17 | Cc1c(C)c2c(c(C)c1O)C(C(=O)O)C(C)(C)O2 (stereo not drawn) | 27000 nM | – | 67000 M⁻¹ s⁻¹ | –
18 | Cc1c(C)c2c(c(C)c1O)C(CN1CCN(c3ncccn3)CC1)C(C)(C)O2 (stereo not drawn) | 400 nM | 29% | – | Concentration (Mus musculus [7]): 0.8 nM/g
19 | Cc1c(C)c2c(c(C)c1O)CCC(C)(CC[N+](C)(C)C)O2.Cc1ccc(S(=O)(=O)[O-])cc1 (stereo not drawn) | 2000 nM | – | 24000 M⁻¹ s⁻¹ | Paraparetic mice (Mus musculus [8]): 40%
20 | Cc1c(C)c2c(c(C)c1O)CC[C@@](C)(CCC[C@H](C)CCC[C@H](C)CCCC(C)C)O2 [ALPHA-TOCOPHEROL] | 14000 nM | – | – | –
